Results: ChEMBL document CHEMBL1909521, “A class of novel N-(1-methyl-β-carboline-3-carbonyl)-N'-(aminoacid-acyl)-hydrazines: aromatization leaded design, synthesis, in vitro anti-platelet aggregation/in vivo anti-thrombotic evaluation and 3D QSAR analysis” (Eur J Med Chem, 2011)
Structures can show the parent of a compound that is named as a salt.

Legend:
Rattus norvegicus [1] = assay: Antithrombotic activity in Wister rat assessed as reduction of thrombus weight at 10 nmol/kg, po (reference value: 31.87 +/- 1.71 mg); format: functional
Rattus norvegicus [2] = assay: Antithrombotic activity in Wister rat assessed as reduction of thrombus weight at 10 nmol/kg, po (reference value: 28.21 +/- 1.11 mg); format: functional
[3] = Antiaggregatory activity in pig platelets assessed as inhibition of arachidonic acid-induced platelet aggregation after 5 mins; format: functional, cell-based; conditions: Sus scrofa
How it was run: (§1)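 Pig blood (6 pigs) was spun at 1000 rpm for 10 min to give PRP, then 1500 rpm for 10 min to give PPP. PRP was adjusted to 2×10^8 platelets/ml with autologous PPP. Compound (final 100 µM to 0.001 µM, diluted in NS) or NS was added before agonist: ADP 10 µM, AA 350 µM or PAF 0.1 µM final. Aggregation was read optically at 37 °C for 5 min, in sixplicate. IC50 came from the concentration–inhibition curve.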

[4] = Antiaggregatory activity in pig platelets assessed as inhibition of platelet-activating factor-induced platelet aggregation after 5 mins; format: functional, cell-based; conditions: Sus scrofa; how it was run: as §1
[5] = Antiaggregatory activity in pig platelets assessed as inhibition of adenosine diphosphate-induced platelet aggregation after 5 mins; format: functional, cell-based; conditions: Sus scrofa; how it was run: as §1
Rattus norvegicus [6] = assay: Antithrombotic activity in Wister rat assessed as reduction of thrombus weight at 1 nmol/kg, po (reference value: 31.87 +/- 1.71 mg); format: functional
[7] = Antiplatelet activity in rabbit platelets assessed as inhibition of collagen-induced platelet aggregation; format: functional, cell-based; conditions: Oryctolagus cuniculus
Rattus norvegicus [8] = assay: Antithrombotic activity in Wister rat assessed as reduction of thrombus weight at 0.01 nmol/kg, po (reference value: 31.87 +/- 1.71 mg); format: functional
Rattus norvegicus [9] = assay: Antithrombotic activity in Wister rat assessed as reduction of thrombus weight at 0.1 nmol/kg, po (reference value: 31.87 +/- 1.71 mg); format: functional
Rattus norvegicus [10] = assay: Antithrombotic activity in po dosed Wister rat assessed as reduction of thrombus weight; format: functional, organism-based
Rattus norvegicus [11] = assay: Antithrombotic activity in Wister rat assessed as reduction of thrombus weight at 160 to 165 umol/kg, po (reference value: 31.87 +/- 1.71 mg); format: functional

| Compound | Activity (Rattus norvegicus [1]) [mg] | Activity (Rattus norvegicus [2]) [mg] | IC50 [3] [µM] | IC50 [4] [µM] | IC50 [5] [µM] | Activity (Rattus norvegicus [6]) [mg] | IC50 [7] [µM] | Activity (Rattus norvegicus [8]) [mg] | Activity (Rattus norvegicus [9]) [mg] | Activity (Rattus norvegicus [10]) | Activity (Rattus norvegicus [11]) [mg] |
| --- | --- | --- | --- | --- | --- | --- | --- | --- | --- | --- | --- |
| Cc1nc(C(=O)NNC(=O)[C@H](C)NC(=O)OC(C)(C)C)cc2c1[nH]c1ccccc12 | 22.67 | 20.06 | 20 | 162 | 118 | – | – | – | – | – | – |
| CSCC[C@H](N)C(=O)NNC(=O)c1cc2c([nH]c3ccccc32)c(C)n1 | – | – | 4.7 | 13.4 | 58.9 | 23.43 | – | – | – | – | – |
| CC[C@H](C)[C@H](NC(=O)OC(C)(C)C)C(=O)NNC(=O)c1cc2c([nH]c3ccccc32)c(C)n1 | 23.3 | 20.62 | 2.4 | 1.4 | 51.1 | – | – | – | – | – | – |
| Cc1nc(C(=O)NN)cc2c1[nH]c1ccccc12 | 26.66 | – | 32.9 | 92.8 | 110 | – | – | – | – | – | – |
| Cc1nc(C(=O)NNC(=O)[C@@H](N)CC(=O)OCc2ccccc2)cc2c1[nH]c1ccccc12 | – | – | 3.7 | 52.9 | 81.7 | 23.23 | – | – | – | – | – |
| Cc1nc(C(=O)NNC(=O)[C@@H](N)CO)cc2c1[nH]c1ccccc12 | – | – | 9 | 52.9 | 50.9 | 24.78 | – | – | – | – | – |
| CC1=NCCc2c1[nH]c1cc(O)ccc21 [HARMALOL] | – | – | – | – | – | – | 130 | – | – | – | – |
| Cc1nc(C(=O)NNC(=O)[C@@H](N)CCCCN)cc2c1[nH]c1ccccc12 | – | – | 4.1 | 52.9 | 58.9 | 23.3 | – | – | – | – | – |
| Cc1nc(C(=O)NNC(=O)[C@H](Cc2cn(C(=O)OC(C)(C)C)cn2)NC(=O)OC(C)(C)C)cc2c1[nH]c1ccccc12 | 21.32 | 18.87 | 4.8 | 7.7 | 94.6 | – | – | – | – | – | – |
| Cc1nc(C(=O)NNC(=O)[C@@H](N)C(C)C)cc2c1[nH]c1ccccc12 | – | – | 0.3 | 2 | 20.8 | 18.3 | – | 27.12 | 23.8 | Dose-dependent effect | – |
| CSCC[C@H](NC(=O)OC(C)(C)C)C(=O)NNC(=O)c1cc2c([nH]c3ccccc32)c(C)n1 | 20.96 | 18.55 | 21.7 | 52.9 | 417 | – | – | – | – | – | – |
| Cc1nc(C(=O)NNC(=O)[C@@H](N)[C@@H](C)O)cc2c1[nH]c1ccccc12 | – | – | 5.2 | 20.9 | 24.8 | 23.65 | – | – | – | – | – |
| CC[C@H](C)[C@H](N)C(=O)NNC(=O)c1cc2c([nH]c3ccccc32)c(C)n1 | – | – | 3.6 | 5.6 | 74 | 23.12 | – | – | – | – | – |
| Cc1nc(C(=O)NNC(=O)[C@H](CCC(=O)OCc2ccccc2)NC(=O)OC(C)(C)C)cc2c1[nH]c1ccccc12 | 22.2 | 19.65 | 6.3 | 362 | 524 | – | – | – | – | – | – |
| Cc1nc(C(=O)NNC(=O)[C@H](CC(C)C)NC(=O)OC(C)(C)C)cc2c1[nH]c1ccccc12 | 23.8 | 21.06 | 3.2 | 1.2 | 31.6 | – | – | – | – | – | – |
| Cc1nc(C(=O)NNC(=O)[C@H](Cc2c[nH]c3ccccc23)NC(=O)OC(C)(C)C)cc2c1[nH]c1ccccc12 | 21.52 | 19.04 | 0.6 | 4.3 | 21.7 | – | – | – | – | – | – |
| Cc1nc(C(=O)NNC(=O)[C@H](CO)NC(=O)OC(C)(C)C)cc2c1[nH]c1ccccc12 | 21.1 | 18.67 | 19.9 | 119 | 276 | – | – | – | – | – | – |
| Cc1nc(C(=O)NNC(=O)[C@H](CC(N)=O)NC(=O)OC(C)(C)C)cc2c1[nH]c1ccccc12 | 24.14 | 21.36 | 19.7 | 507 | 609 | – | – | – | – | – | – |
| Cc1nc(C(=O)NNC(=O)[C@H](CCCCNC(=O)OC(C)(C)C)NC(=O)OC(C)(C)C)cc2c1[nH]c1ccccc12 | 22.32 | 19.75 | 3.4 | 106 | 321 | – | – | – | – | – | – |
| COc1ccc2c3c([nH]c2c1)C(C)=NCC3 [HARMALINE] | – | – | – | – | – | – | 130 | – | – | – | – |

| Compound | Activity (Rattus norvegicus [1]) [mg] | Activity (Rattus norvegicus [2]) [mg] | IC50 [3] [µM] | IC50 [4] [µM] | IC50 [5] [µM] | Activity (Rattus norvegicus [6]) [mg] | IC50 [7] [µM] | Activity (Rattus norvegicus [8]) [mg] | Activity (Rattus norvegicus [9]) [mg] | Activity (Rattus norvegicus [10]) | Activity (Rattus norvegicus [11]) [mg] |
| --- | --- | --- | --- | --- | --- | --- | --- | --- | --- | --- | --- |
| Cc1nc(C(=O)NNC(=O)CN)cc2c1[nH]c1ccccc12 | – | – | 5.2 | 52.9 | 53.3 | 23.7 | – | – | – | – | – |
| COc1ccc2c(c1)[nH]c1c(C)nccc12 [HARMINE] | – | – | – | – | – | – | 130 | – | – | – | – |
| Cc1nc(C(=O)NNC(=O)[C@@H](N)CC(N)=O)cc2c1[nH]c1ccccc12 | – | – | 6.2 | 39.7 | 65.8 | 23.97 | – | – | – | – | – |
| Cc1nc(C(=O)NNC(=O)[C@@H](N)Cc2cnc[nH]2)cc2c1[nH]c1ccccc12 | – | – | 0.2 | 42.5 | 25.7 | 18.1 | – | – | – | – | – |
| Cc1nc(C(=O)NNC(=O)[C@H](CC(=O)OCc2ccccc2)NC(=O)OC(C)(C)C)cc2c1[nH]c1ccccc12 | 21.44 | 18.97 | 5.2 | 196 | 117 | – | – | – | – | – | – |
| Cc1nc(C(=O)NNC(=O)[C@@H](N)CCC(=O)OCc2ccccc2)cc2c1[nH]c1ccccc12 | – | – | 2.3 | 64.3 | 58.9 | 18.8 | – | – | – | – | – |
| Cc1nc(C(=O)NNC(=O)[C@@H]2CCCN2C(=O)OC(C)(C)C)cc2c1[nH]c1ccccc12 | 23.04 | 20.39 | 20.6 | 134 | 166 | – | – | – | – | – | – |
| CC(=O)Oc1ccccc1C(=O)O [ASPIRIN] | – | – | – | – | – | – | – | – | – | – | 18.86 |
| Cc1nc(C(=O)NNC(=O)[C@@H]2CCCN2)cc2c1[nH]c1ccccc12 | – | – | 5.8 | 44.5 | 48.7 | 24.37 | – | – | – | – | – |
| Cc1nc(C(=O)NNC(=O)[C@@H](N)Cc2c[nH]c3ccccc23)cc2c1[nH]c1ccccc12 | – | – | 8.7 | 19.3 | 28.9 | 24.56 | – | – | – | – | – |
| Cc1nc(C(=O)NNC(=O)[C@@H](N)CC(C)C)cc2c1[nH]c1ccccc12 | – | – | 8.2 | 1.1 | 23 | 24.49 | – | – | – | – | – |
| Cc1nc(C(=O)NNC(=O)[C@H](Cc2ccc(O)cc2)NC(=O)OC(C)(C)C)cc2c1[nH]c1ccccc12 | 23.73 | 21 | 13 | 12.7 | 152 | – | – | – | – | – | – |
| Cc1nc(C(=O)NNC(=O)[C@@H](NC(=O)OC(C)(C)C)[C@@H](C)O)cc2c1[nH]c1ccccc12 | 22.87 | 20.24 | 4.7 | 31.9 | 531 | – | – | – | – | – | – |
| Cc1nc(C(=O)NNC(=O)[C@H](C)N)cc2c1[nH]c1ccccc12 | – | – | 6.7 | 47.4 | 58.9 | 24.39 | – | – | – | – | – |
| Cc1nccc2c1[nH]c1cc(O)ccc12 [HARMOL HYDROCHLORIDE] | – | – | – | – | – | – | 130 | – | – | – | – |
| Cc1nc(C(=O)NNC(=O)[C@@H](N)Cc2ccc(O)cc2)cc2c1[nH]c1ccccc12 | – | – | 1.7 | 37.4 | 74.6 | 18.56 | – | – | – | – | – |
| c1ccc2c(c1)[nH]c1cnccc12 [NORHARMANE] | – | – | – | – | – | – | 130 | – | – | – | – |
| Cc1nccc2c1[nH]c1ccccc12 [HARMAN] | – | – | – | – | – | – | 130 | – | – | – | – |
| Cc1nc(C(=O)NNC(=O)[C@@H](NC(=O)OC(C)(C)C)C(C)C)cc2c1[nH]c1ccccc12 | 24.01 | 24.01 | 3.7 | 50 | 156 | – | – | – | – | – | – |
| Cc1nc(C(=O)NNC(=O)CNC(=O)OC(C)(C)C)cc2c1[nH]c1ccccc12 | 26.83 | 23.74 | 20.7 | 348 | 722 | – | – | – | – | – | – |
